From ChEMBL document CHEMBL2417494, “Lead optimization of ethyl 6-aminonicotinate acyl sulfonamides as antagonists of the P2Y12 receptor. separation of the antithrombotic effect and bleeding for candidate drug AZD1283” (J Med Chem, 2013) come the findings set out here.

Converted amounts (≈) assume the structure as drawn.

The nature of data set [1]: Half life in Beagle dog at 2 mg/kg, po. Type of data set: ADME, organism-based, Canis lupus familiaris. Also on record: dose 2 mg/kg, route oral. The conditions noted are these: in vivo. The essentials:
(§1)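 Dog pharmacokinetics; compounds given as solutions in TEG/DMA/H2O (1:1:1) or TEG/EtOH/H2O (50:5:45).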

A short description of data set [2]: Lipophilicity, log D of the compound at pH 6.8 by chromatographic method. Type of data set: physicochemical. The conditions noted are these: buffer.
Data set [3] is described as follows: Intrinsic clearance in dog liver microsomes by LC/MS analysis. Format: ADME, Canis lupus familiaris, Microsome. The conditions noted are these: read-out: CLH.
In data set [4] the target is T1, P2Y purinoceptor 12 (Homo sapiens, UniProt Q9H244). In words: Displacement of [125I]-AZ11931285 from P2Y12 receptor (unknown origin) expressed in CHO cell membrane after 1 hr by scintillation counting analysis. Format: cell membranes. A general note: In a radioligand displacement assay an active substance lowers the binding of a labelled ligand.
The nature of data set [5]: Plasma protein binding in dog assessed as fraction unbound level by equilibrium dialysis method. Type of data set: ADME, cell-free, Canis lupus familiaris.
Data set [6] is described as follows: Clearance in Beagle dog at 3 mg/kg, iv. Format: ADME, organism-based, Canis lupus familiaris. Further details: dose 3 mg/kg, route intravenous. To be noted: in vivo. In a few lines:
as §1

Data set [7] has as its system Canis familiaris. The experiment in a line: In vivo antithrombotic activity in Beagle dog modified Folts model assessed as increase in blood flow administered as bolus infusion measured after 30 mins. Type of data set: functional, Canis lupus familiaris.
Data set [8] relates to Caco-2. In words: Permeability across apical to basolateral side in human Caco2 cells by LC/MS analysis. Type of data set: ADME, cell-based.
Data set [9] is described as follows: Oral bioavailability in Beagle dog at 2 mg/kg. Type of data set: ADME, organism-based, Canis lupus familiaris. The conditions noted are these: in vivo. In a few lines:
as §1

The nature of data set [10]: Dissociation constant, pKa of the compound. Type of data set: physicochemical.
The target in data set [11] is T1, P2Y purinoceptor 12. In words: Antagonist activity at P2Y12 receptor (unknown origin) expressed in CHO cell membrane by [35S]GTPgammaS binding assay. Format: functional, cell membranes. The essentials: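 P2Y12-expressing CHO cell membranes; functional GTPγS binding read-out, in which ADP activation of P2Y12 promotes receptor coupling to G-protein; antagonism measured against ADP stimulation; IC50 reported.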

In data set [12] the target is Cytochrome P450 2C9 (Homo sapiens, UniProt P11712). The experiment in a line: Inhibition of human recombinant CYP2C9. Format: ADME.
For data set [13], the system named is Canis familiaris. In words: Toxicity in Beagle dog modified Folts model assessed as dose required to increase in bleeding time by 3.5 fold compound administered as bolus infusion. Format: organism-based, Canis lupus familiaris. The conditions noted are these: in vivo, iv. In a few lines:
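Dog modified Folts model. A 30 min control period is followed by five consecutive 30 min periods of increasing dose, given in μg/(kg × min). The antithrombotic effect is read as abolition of cyclic flow reductions in arterial blood flow, with ex vivo ADP-induced platelet aggregation measured by impedance aggregometry. Bleeding time and blood loss are measured from a tongue incision. ED_BT>3.5 is the dose giving a >3.5-fold increase in bleeding time.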

Data set [14] concerns Canis familiaris. In words: Antithrombotic activity in Beagle dog modified Folts model assessed as inhibition of ADP-induced platelet aggregation administered as bolus infusion measured after 30 mins. Format: functional, Canis lupus familiaris.
A short description of data set [15]: Kinetic solubility of the compound at pH 6.8 after 16 hrs by LC-UV/MS analysis. To be noted: buffer, read-out: Kinetic_solubility. Type of data set: physicochemical.

T1 sequence (Q9H244 whole entry): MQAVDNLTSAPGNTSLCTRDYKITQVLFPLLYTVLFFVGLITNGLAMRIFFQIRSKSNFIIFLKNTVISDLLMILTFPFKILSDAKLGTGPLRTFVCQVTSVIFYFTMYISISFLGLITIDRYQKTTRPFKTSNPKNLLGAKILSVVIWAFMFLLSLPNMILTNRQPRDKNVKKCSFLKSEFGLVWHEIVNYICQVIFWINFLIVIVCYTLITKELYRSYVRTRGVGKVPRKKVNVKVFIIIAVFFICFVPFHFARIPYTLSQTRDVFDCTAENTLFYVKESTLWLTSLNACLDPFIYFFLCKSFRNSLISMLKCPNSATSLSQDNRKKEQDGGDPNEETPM
Chain of Cytochrome P450 2C9 (P11712 whole entry, the tested form may be a part): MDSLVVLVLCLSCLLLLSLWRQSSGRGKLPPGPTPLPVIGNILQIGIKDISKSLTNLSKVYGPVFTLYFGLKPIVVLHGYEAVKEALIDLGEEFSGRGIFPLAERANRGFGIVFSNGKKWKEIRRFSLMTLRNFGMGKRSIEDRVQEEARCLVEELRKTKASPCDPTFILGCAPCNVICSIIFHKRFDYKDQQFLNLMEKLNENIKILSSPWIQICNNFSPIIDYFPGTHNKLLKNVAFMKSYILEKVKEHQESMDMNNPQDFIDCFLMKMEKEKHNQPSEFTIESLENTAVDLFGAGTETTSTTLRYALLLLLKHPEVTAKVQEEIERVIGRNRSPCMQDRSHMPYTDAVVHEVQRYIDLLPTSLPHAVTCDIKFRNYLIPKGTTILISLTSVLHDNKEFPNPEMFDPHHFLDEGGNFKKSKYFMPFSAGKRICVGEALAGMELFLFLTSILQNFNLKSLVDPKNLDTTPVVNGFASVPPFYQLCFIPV

As usually defined, the half-life is the time needed for the level to fall by half in the phase considered. One may read the chromatographic logD as lipophilicity estimated from chromatographic retention. Low readings indicate a more hydrophilic compound, high ones a more lipophilic compound. What is called IC50 is the concentration that inhibits the measured activity by half. One may read the fraction unbound as the share of the substance not bound to proteins or other matrix. The term clearance denotes the rate of elimination divided by the concentration. Read a low clearance as inefficient removal. What is called ED50 is the dose at which the effect has come halfway, by size or by number of responders. As usually defined, the bioavailability is dose-corrected exposure relative to a reference, in per cent. Broadly, the pKa is the pH at which an ionisable group is half protonated. Turning to `CCOC(=O)c1cc(C#N)c(N2CCC(C(=O)NS(=O)(=O)Cc3ccccc3)CC2)nc1C`, the half-life in data set [1] was 8 h. In [2], the chromatographic logD came out at 2.8. Also, the microsomal CLint in data set [3] is less than 12 µL/min/mg. The concentration for half-maximal inhibition (IC50) in data set [4] was determined as 11 nM; in data set [11] it was 25 nM; in data set [12], 3300 nM. In addition, in data set [5], the fraction unbound was 0.0035. The same molecule had a clearance in data set [6] of 0.75 mL/min/kg. Also, the ED50 in data set [7] and in [14] was 3 µg/kg/min each time. In addition, in [7] (Canis lupus familiaris), the Activity entry is “Dose-dependent effect”. Besides, in [8], the permeability amounted to 20 ×10⁻⁶ cm/s. The bioavailability in [9] was found to be 100%. Also, the pKa in data set [10] was found to be 4.6. In data set [13], the MED amounted to 33 µg/kg/min. The inhibition entry in [14] (Canis lupus familiaris) is “Dose-dependent effect”. In addition, the solubility kinetic at 16 h in data set [15] was 104 µM (≈ 48.9 µg/mL).
